In brackets after ≈: the same amount, converted by molar mass.
Tests used:
BXPC-3 = assay: Growth inhibition of human BxPC3 cells by sulforhodamine B method; format: functional
Summary of the method: (§1)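 Sulforhodamine B assay, with growth inhibition read as reduced formation of cellular protein.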

SF-295 = assay: Growth inhibition of human SF295 cells by sulforhodamine B method; format: functional; summary of the method: as §1
DU-145 = assay: Growth inhibition of human DU145 cells by sulforhodamine B method; format: functional; summary of the method: as §1
P388 = assay: Cytotoxicity against mouse P388 cells by sulforhodamine B method; format: functional; summary of the method: as §1
[1] = Solubility in water; format: physicochemical
NCI-H460 = assay: Growth inhibition of human NCI-H460 cells by sulforhodamine B method; format: functional; summary of the method: as §1
MCF7 [2] = assay: Growth inhibition of human MCF7 after 48 hrs by sulforhodamine B method; format: functional, cell-based; conditions: MCF7, 48 h; summary of the method: as §1
Enterococcus faecalis = assay: Antimicrobial activity against Enterococcus faecalis ATCC 29212 by broth microdilution assay; format: functional
Summary of the method: (§2)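 Broth microdilution following NCCLS standards: M7-A5 for aerobic bacteria and M27-A2 for yeasts. Each assay was repeated at least twice on separate days.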

Streptococcus pneumoniae = assay: Antimicrobial activity against Streptococcus pneumoniae ATCC 6303 by broth microdilution assay; format: functional; summary of the method: as §2
Cryptococcus neoformans = assay: Antimicrobial activity against Cryptococcus neoformans ATCC 90112 by broth microdilution assay; format: functional; summary of the method: as §2
Neisseria gonorrhoeae = assay: Antimicrobial activity against Neisseria gonorrhoeae ATCC 49226 by broth microdilution assay; format: functional
Summary of the method: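 Screened by broth microdilution following NCCLS guidelines for bacteria grown aerobically. Each assay was repeated at least twice, on separate days.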

Bos taurus [3] = species: Bos taurus; assay: Displacement of [3H]colchicine from bovine tubulin at 50 uM
Summary of the method: (§3)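 Bovine brain tubulin at 0.1 mg/mL (1.0 µM) incubated with 5.0 µM [3H]colchicine and inhibitor at the stated concentration. Read-out is inhibition of radiolabel binding to tubulin, in % ± SD.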

Bos taurus [4] = species: Bos taurus; assay: Displacement of [3H]vinblastine from bovine tubulin at 80 uM
Summary of the method: (§4)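 Bovine brain tubulin at 0.5 mg/mL (5.0 µM) with 5 µM [3H]vinblastine and inhibitor as stated, in 0.5 mM MgCl2, 0.1 M MES pH 6.9 and 4% (v/v) DMSO. Incubated 30 min at 20–22 °C. Bound label separated by centrifugal gel filtration on syringe columns at 2,000 rpm; result is % inhibition ± SD.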

[5] = Inhibition of bovine brain tubulin assembly; design: species or system Bos taurus
Summary of the method: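 Bovine brain tubulin at 1.0 mg/mL (10 µM) assembled with varying inhibitor concentrations. IC50 reported in µM ± SD.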

Bos taurus [6] = species: Bos taurus; assay: Displacement of [3H]vinblastine from bovine tubulin at 10 uM; summary of the method: as §4
MCF7 [7] = assay: Increase in mitotic index in human MCF7 cells at 10 times the IC50 concentration after 16 hrs; format: functional
Summary of the method: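 MCF-7 cells grown with drug for 16 h, then DNA stain added. Result is the percentage of cells in mitosis.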

Bos taurus [8] = species: Bos taurus; assay: Displacement of [3H]colchicine from bovine tubulin at 2 uM; summary of the method: as §3

COc1ccc(/C=C\c2cc(OC)c3c(c2)OCO3)cc1NC(=O)[C@@H](N)Cc1ccc(O)cc1.Cl
GI50 (BXPC-3): 0.064 µg/mL | GI50 (SF-295): 0.064 µg/mL | GI50 (DU-145): 0.08 µg/mL | GI50 (P388): 0.0329 µg/mL | solubility [1]: < 100 µg/mL | GI50 (NCI-H460): 0.096 µg/mL | GI50 (MCF7 [2]): 0.041 µg/mL

COc1ccc(/C=C\c2cc(OC)c3c(c2)OCO3)cc1NC(=O)[C@H](C)[C@@H](OC)[C@@H]1CCCN1.O=C(O)C(F)(F)F
MIC (Enterococcus faecalis): 32 µg/mL | GI50 (BXPC-3): 0.23 µg/mL | MIC (Streptococcus pneumoniae): 8 µg/mL | MIC (Cryptococcus neoformans): 64 µg/mL | GI50 (SF-295): 0.054 µg/mL | GI50 (DU-145): 0.26 µg/mL | GI50 (P388): 0.0263 µg/mL | MIC (Neisseria gonorrhoeae): 16 µg/mL | GI50 (NCI-H460): 0.062 µg/mL | GI50 (MCF7 [2]): 0.07 µg/mL

CC[C@H](C)[C@@H]([C@@H](CC(=O)N1CCC[C@H]1[C@H](OC)[C@@H](C)C(=O)O)OC)N(C)C(=O)[C@@H](NC(=O)[C@H](C(C)C)N(C)C)C(C)C
Activity (Bos taurus [3]): 5.2% | Activity (Bos taurus [4]): 87%

COc1ccc(/C=C\c2cc(OC)c3c(c2)OCO3)cc1NC(=O)[C@H](Cc1ccc(OP(=O)(OCc2ccccc2)OCc2ccccc2)cc1)NC(=O)OCc1ccccc1
MIC (Enterococcus faecalis): 64 µg/mL (≈ 74.7 µM) | GI50 (BXPC-3): > 10 µg/mL | GI50 (SF-295): > 10 µg/mL | GI50 (DU-145): > 10 µg/mL | GI50 (P388): 0.133 µg/mL (≈ 0.155 µM) | GI50 (NCI-H460): > 10 µg/mL | GI50 (MCF7 [2]): > 10 µg/mL

COc1ccc(/C=C\c2cc(OC)c3c(c2)OCO3)cc1NC(=O)[C@@H](N)CC(=O)[O-].[Na+]
GI50 (BXPC-3): 0.38 µg/mL | GI50 (SF-295): 0.25 µg/mL | GI50 (DU-145): 0.33 µg/mL | GI50 (P388): 0.361 µg/mL | solubility [1]: < 100 µg/mL | GI50 (NCI-H460): 0.3 µg/mL | GI50 (MCF7 [2]): 0.51 µg/mL

COc1ccc(/C=C\c2cc(OC)c3c(c2)OCO3)cc1NC(=O)[C@@H](N)Cc1ccc(OP(=O)(O)O)cc1
MIC (Enterococcus faecalis): 16 µg/mL (≈ 29.5 µM) | GI50 (BXPC-3): > 1 µg/mL | GI50 (SF-295): > 1 µg/mL | GI50 (DU-145): > 1 µg/mL | GI50 (P388): > 10 µg/mL | MIC (Neisseria gonorrhoeae): 0.125 µg/mL (≈ 0.23 µM) | GI50 (NCI-H460): > 1 µg/mL | GI50 (MCF7 [2]): > 1 µg/mL

COc1ccc(/C=C\c2cc(OC)c3c(c2)OCO3)cc1NC(=O)[C@H](C)[C@@H](OC)[C@@H]1CCCN1C(=O)OC(C)(C)C
GI50 (BXPC-3): 0.58 µg/mL (≈ 1.02 µM) | MIC (Cryptococcus neoformans): 64 µg/mL (≈ 113 µM) | GI50 (SF-295): 0.53 µg/mL (≈ 0.932 µM) | GI50 (DU-145): 1.9 µg/mL (≈ 3.34 µM) | GI50 (P388): 0.225 µg/mL (≈ 0.396 µM) | GI50 (NCI-H460): 0.75 µg/mL (≈ 1.32 µM) | GI50 (MCF7 [2]): 0.38 µg/mL (≈ 0.668 µM)

COc1ccc(/C=C\c2cc(OC)c3c(c2)OCO3)cc1NC(=O)[C@H](Cc1ccc(OP(=O)([O-])O)cc1)NP(=O)(O)O.[Na+]
GI50 (BXPC-3): 18.6 µg/mL | GI50 (SF-295): > 1 µg/mL | GI50 (DU-145): > 1 µg/mL | GI50 (P388): 0.27 µg/mL | MIC (Neisseria gonorrhoeae): 4 µg/mL | GI50 (NCI-H460): > 1 µg/mL | GI50 (MCF7 [2]): 1.3 µg/mL

CC[C@H](C)[C@@H]([C@@H](CC(=O)N1CCC[C@H]1[C@H](OC)[C@@H](C)C(=O)Nc1cc(/C=C\c2cc(OC)c3c(c2)OCO3)ccc1OC)OC)N(C)C(=O)[C@@H](NC(=O)[C@H](C(C)C)N(C)C)C(C)C
GI50 (BXPC-3): 0.048 µg/mL (≈ 0.0545 µM) | IC50 [5]: 1300 nM | Activity (Bos taurus [6]): 48% | GI50 (SF-295): 0.0031 µg/mL (≈ 0.00352 µM) | GI50 (DU-145): 0.02 µg/mL (≈ 0.0227 µM) | Activity (Bos taurus [3]): 30% | GI50 (P388): < 0.01 µg/mL | Activity (Bos taurus [4]): 87% | GI50 (NCI-H460): 0.025 µg/mL (≈ 0.0284 µM) | GI50 (MCF7 [2]): 0.032 µg/mL (≈ 0.0364 µM) | Activity (MCF7 [7]): 57%

COc1ccc(/C=C\c2cc(OC)c(OC)c(OC)c2)cc1O [COMBRETASTATIN A4]
Activity (Bos taurus [6]): 0% | Activity (Bos taurus [8]): 98% | Activity (Bos taurus [4]): 0%

COc1ccc(/C=C\c2cc(OC)c3c(c2)OCO3)cc1NC(=O)[C@H](Cc1ccc(OP(=O)(OCc2ccccc2)OCc2ccccc2)cc1)NP(=O)(OCc1ccccc1)OCc1ccccc1
GI50 (P388): 10 µg/mL (≈ 10.2 µM)

COc1ccc(/C=C\c2cc(OC)c3c(c2)OCO3)cc1NC(=O)[C@H](CC(=O)OC(C)(C)C)NC(=O)OC(C)(C)C
GI50 (BXPC-3): 3.4 µg/mL (≈ 5.96 µM) | GI50 (SF-295): 2.4 µg/mL (≈ 4.21 µM) | GI50 (DU-145): 2.3 µg/mL (≈ 4.03 µM) | GI50 (P388): 0.385 µg/mL (≈ 0.675 µM) | GI50 (NCI-H460): 1.7 µg/mL (≈ 2.98 µM) | GI50 (MCF7 [2]): 3 µg/mL (≈ 5.26 µM)

COc1ccc(/C=C\c2cc(OC)c3c(c2)OCO3)cc1NC(=O)[C@H](Cc1ccc(OC(C)(C)C)cc1)NC(=O)OCc1ccccc1
GI50 (BXPC-3): 0.049 µg/mL (≈ 0.0751 µM) | GI50 (SF-295): 0.44 µg/mL (≈ 0.674 µM) | GI50 (DU-145): 0.39 µg/mL (≈ 0.597 µM) | GI50 (P388): 0.38 µg/mL (≈ 0.582 µM) | GI50 (NCI-H460): 0.41 µg/mL (≈ 0.628 µM) | GI50 (MCF7 [2]): 0.36 µg/mL (≈ 0.552 µM)

CC[C@H](C)[C@@H]([C@@H](CC(=O)N1CCC[C@H]1[C@H](OC)[C@@H](C)C(=O)N[C@@H](Cc1ccccc1)c1nccs1)OC)N(C)C(=O)[C@@H](NC(=O)[C@H](C(C)C)N(C)C)C(C)C [DOLASTATIN-10]
Activity (Bos taurus [6]): 96%

COc1ccc(/C=C\c2cc(OC)c3c(c2)OCO3)cc1N
Activity (Bos taurus [6]): 0% | Activity (Bos taurus [8]): 85% | Activity (Bos taurus [4]): 0%

Reference: ChEMBL document CHEMBL1141770, “Antineoplastic agents. 515. Synthesis of human cancer cell growth inhibitors derived from 3,4-methylenedioxy-5,4'-dimethoxy-3'-amino-Z-stilbene” (J Nat Prod, 2005)
